Data from ChEMBL document CHEMBL1135921, “Potent, orally active heterocycle-based combretastatin A-4 analogues: synthesis, structure-activity relationship, pharmacokinetics, and in vivo antitumor activity evaluation” (J Med Chem, 2002).

Assays:
HCT-15 = test: Inhibition of human HCT-15 (human colon adenocarcinoma, MDR positive) cell growth; type: functional, cell-based
Procedure, shortened: (§1)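 Sulforhodamine B assay following the NCI protocol. HCT-15 and NCI-H460 cells were exposed to final concentrations of 10^-11 to 10^-4 M and grown for 48 h at 37 °C in 5% CO2. […] Cells were TCA-fixed and stained, dye was solubilized in Tris, and absorbance was read. IC50 came from nonlinear regression as the geometric mean of at least two independent runs.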

NCI-H460 = test: Inhibition of human NCI-H460 (human lung large cell carcinoma, MDR negative) cell growth; type: functional, cell-based; procedure, shortened: as §1
[1] = The oral Area under the plasma concentration curve(AUC) measured;when administered perorally; type: ADME
Procedure, shortened: (§2)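 Two animals were used in each dosing group, each given 5 mg/kg either orally or iv. Plasma Cmax, oral AUC and bioavailability are the average of the two animals.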

[2] = Maximum concentration of compound present in plasma measured; type: ADME, organism-based; procedure, shortened: as §2
[3] = Bioavailability; type: ADME, organism-based; settings: eutheria, in vivo; procedure, shortened: as §2
[4] = Oral bioavailability in monkey; type: ADME, organism-based; settings: primates, in vivo; procedure, shortened: as §2
[5] = Oral bioavailability in mouse; type: ADME, organism-based; settings: in vivo; procedure, shortened: as §2
[6] = Oral bioavailability in dog; type: ADME, organism-based, Canis lupus familiaris; settings: in vivo; procedure, shortened: as §2
Tubulin beta chain = Tubulin beta chain (Bos taurus, UniProt Q6B856); test: Concentration needed to inhibit tubulin polymerization by 50%; type: functional
Procedure, shortened: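 Microtubule protein was purified from bovine brain, or purified tubulin in glycerol was used. Tubulin, buffer and GTP were prechilled to 4 °C, then added to wells containing drug or solvent. Polymerization ran at 37 °C, with light scattering followed at 340 nm for 30 min. The degree of polymerization was taken from the AUC of the profile. IC50 came from nonlinear regression as the geometric mean of at least two independent runs.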

[7] = The oral Area under the plasma concentration curve(AUC) measured;when administered as perorally; type: ADME; procedure, shortened: as §2

Sequence of Tubulin beta chain (Q6B856 whole entry): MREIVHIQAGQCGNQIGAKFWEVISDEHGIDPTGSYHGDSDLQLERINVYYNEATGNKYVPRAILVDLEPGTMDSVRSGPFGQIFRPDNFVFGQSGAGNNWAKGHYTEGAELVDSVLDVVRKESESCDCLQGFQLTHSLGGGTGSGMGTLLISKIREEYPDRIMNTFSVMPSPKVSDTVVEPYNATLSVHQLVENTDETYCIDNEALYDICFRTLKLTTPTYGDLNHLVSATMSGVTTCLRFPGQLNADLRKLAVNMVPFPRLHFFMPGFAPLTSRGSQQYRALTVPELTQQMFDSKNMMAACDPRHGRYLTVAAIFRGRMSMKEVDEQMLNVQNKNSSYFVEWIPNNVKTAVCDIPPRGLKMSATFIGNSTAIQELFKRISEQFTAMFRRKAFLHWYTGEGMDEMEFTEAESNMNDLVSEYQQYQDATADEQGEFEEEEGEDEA

Row | Structure (SMILES) | IC50 (HCT-15) [µM] | IC50 (NCI-H460) [µM] | AUC [1] [µg·h/mL] | Cmax [2] [µg/mL] | bioavailability [3] [%] | bioavailability [4] [%] | bioavailability [5] [%] | bioavailability [6] [%] | IC50 (Tubulin beta chain) [µM] | AUC [7] [µg·h/mL]
1 | COc1cc(-n2cncc2-c2ccc(N)cc2)cc(OC)c1OC | 7.26 | 8.55 |  |  |  |  |  |  |  | 
2 | COc1cc(-c2ncn(C)c2-c2cc(F)c3c(ccn3C)c2)cc(OC)c1OC | 0.027 | 0.023 | 0.34 | 0.209 | 12.3 |  |  |  |  | 
3 | COc1cc(-c2ncoc2-c2ccc(N(C)C)cc2)cc(OC)c1OC | 0.018 | 0.041 |  |  |  |  |  |  | 0.87 | 
4 | COc1cc(-c2[nH]cnc2-c2ccc(N(C)C)cc2)cc(OC)c1OC | 0.0044 | 0.002 | 0.0162 | 0.0151 | 1.3 |  |  |  | 3.7 | 
5 | COc1ccc(-c2[nH]cnc2-c2cc(OC)c(OC)c(OC)c2)cc1 | 0.0078 | 0.0072 |  |  |  |  |  |  | 2.8 | 
6 | COc1cc(-c2ncoc2-c2ccc3c(ccn3C)c2)cc(OC)c1OC | 0.0074 | 0.012 |  |  |  |  |  |  | 0.79 | 
7 | COc1cc(-c2[nH]c(-c3ccoc3)nc2-c2ccc(N(C)C)cc2)cc(OC)c1OC | 0.067 | 0.19 |  |  |  |  |  |  |  | 
8 | COc1cc(-n2cncc2-c2ccc3c(c2)CCN3C)cc(OC)c1OC | 0.058 | 0.15 |  |  |  |  |  |  | 48 | 
9 | COc1ccc(-c2cncn2-c2cc(OC)c(OC)c(OC)c2)cc1N | 0.069 | 0.063 |  |  |  |  |  |  | 7.7 | 
10 | COc1ccc(-c2ncn(C)c2-c2cc(OC)c(OC)c(OC)c2)cc1N | 0.079 | 0.034 | 1.5 | 0.623 | 29.9 |  |  |  |  | 
11 | COc1ccc(-c2[nH]cnc2-c2cc(OC)c(OC)c(OC)c2)cc1N | 0.0081 | 0.0085 | < 0.218 | < 0.074 | 45 |  |  |  | 0.68 | 
12 | COc1ccc(-c2ncoc2-c2cc(OC)c(OC)c(OC)c2)cc1N | 0.0072 | 0.011 |  |  | 0 |  |  |  |  | 
13 | COc1ccc(-c2c(-c3cc(OC)c(OC)c(OC)c3)ncn2C)cc1N | 0.22 | 0.17 | 10.8 | 3.86 | 82.3 | 91.2 | 89.7 | 45.8 | 31 | 
14 | COc1cc(-n2cncc2-c2ccc3[nH]ccc3c2)cc(OC)c1OC | 0.35 | 0.54 |  |  |  |  |  |  | 71 | 
15 | COc1cc(-c2c(-c3ccc4c(ccn4C)c3)ncn2C)cc(OC)c1OC | 0.027 | 0.051 | 0.112 | 0.07 | 2.5 |  |  |  |  | 

Continued by falling IC50 (HCT-15), values first:

Row | IC50 (HCT-15) [µM] | IC50 (NCI-H460) [µM] | AUC [1] [µg·h/mL] | Cmax [2] [µg/mL] | bioavailability [3] [%] | bioavailability [4] [%] | bioavailability [5] [%] | bioavailability [6] [%] | IC50 (Tubulin beta chain) [µM] | AUC [7] [µg·h/mL] | Structure (SMILES)
16 | 0.333 | 0.589 |  | < 0.01 | 0.01 |  |  |  | 130 |  | COc1cc(-c2cncn2-c2ccc(N(C)C)cc2)cc(OC)c1OC
17 | 0.303 | 0.707 |  |  |  |  |  |  |  |  | COc1cc(-c2nccnc2-c2ccc(N(C)C)cc2)cc(OC)c1OC
18 | 0.089 | 0.061 |  |  |  |  |  |  | 7.6 |  | COc1ccc(-c2cncn2-c2cc(OC)c(OC)c(OC)c2)cc1O
19 | 0.08 | 0.27 |  |  |  |  |  |  | 35 |  | COc1cc(-n2ccnc2-c2ccc(N(C)C)cc2)cc(OC)c1OC
20 | 0.076 | 0.053 |  |  |  |  |  |  |  |  | COc1ccc(-c2ncoc2-c2cc(OC)c3c(c2)OCO3)cc1N
21 | 0.036 | 0.079 |  |  |  |  |  |  | 23 |  | COc1cc(-n2cncc2-c2ccc(N(C)C)cc2)cc(OC)c1OC
22 | 0.028 | 0.033 |  |  |  |  |  |  |  |  | COc1ccc(-c2ccnn2-c2cc(OC)c(OC)c(OC)c2)cc1N
23 | 0.02 | 0.032 | 0.461 | 0.169 | 32 | 12.5 | 24.2 | 44.5 | 2 |  | COc1cc(-c2ncn(C)c2-c2ccc3ccn(C)c3c2)cc(OC)c1OC
24 | 0.015 | 0.035 |  |  |  |  |  |  |  |  | COc1ccc(-c2nc(C)oc2-c2cc(OC)c(OC)c(OC)c2)cc1O
25 | 0.014 | 0.019 |  |  |  |  |  |  | 1.8 |  | COc1cc(-n2cncc2-c2ccc3c(ccn3C)c2)cc(OC)c1OC
26 | 0.012 | 0.012 | 0.22 | 0.13 | 10.2 |  |  |  |  |  | COc1cc(-c2ncn(C)c2-c2cc(Cl)c3c(ccn3C)c2)cc(OC)c1OC
27 | 0.011 | 0.0092 |  | 0.022 | 0.5 |  |  |  | 0.92 | 0.012 | COc1ccc(-c2ocnc2-c2cc(OC)c(OC)c(OC)c2)cc1N
28 | 0.01 | 0.011 |  |  |  |  |  |  | 0.73 |  | COc1ccc(-c2[nH]cnc2-c2cc(OC)c(OC)c(OC)c2)cc1O
29 | 0.0038 | 0.0038 |  |  |  |  |  |  |  |  | COc1ccc(-c2[nH]cnc2-c2cc(OC)c(OC)c(OC)c2)cc1F
30 | 0.0022 | 0.0023 |  |  |  |  |  |  | 0.98 |  | COc1ccc(-c2ocnc2-c2cc(OC)c(OC)c(OC)c2)cc1O
31 | 0.0017 | 0.0018 | 0.0142 | < 0.01 | 0.31 |  |  |  | 1.1 |  | COc1cc(-c2[nH]cnc2-c2ccc3ccn(C)c3c2)cc(OC)c1OC
